HIF activator: HIF pathway transcriptional activation | 300,000 tested, 0.32% active | AID 1910 | U2OS HRE-luciferase reporter, luminescence; normalized: DMSO 0%, desferrioxamine 100% | activation, % at 7.5 µM (by protocol);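 active = mean activation of at least 10% of the iron chelator positive control signal, with at least half of replicates also reaching 10%; inconclusive = mean and replicate majority disagree about reaching 10%; inactive = mean and most replicates under 10%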
CSC inhib: cancer stem cell inhibition | cancer stem cell-like cells viability, luminescence | inhibition, % at 7.5 µM | 300,000 tested, 1.1% active; in the data active = inhibition above about 75%; inconclusive = no clear call, values can overlap the other calls; tested in HMLE shEcad cells
PfHsp90 set2: reduces growth (ATP signal) of yeast expressing P. falciparum Hsp90; inhibition, % at 9.4 µM; 310,000 tested, 0.32% active; AID 504621; S. cerevisiae expressing PfHsp90, BacTiter-Glo ATP, 48 h; yeast lacking PDR1 and PDR3 efflux regulators;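 active = every replicate shows inhibition above about 80%, whatever the replicate mean, limit read from the data; inconclusive = mean inhibition reaches the set limit but some replicate falls short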
T cruzi inh: blocks replication of Trypanosoma cruzi. T. cruzi beta-gal in NIH3T3, luminescence, 90 h. inhibition, % (concentration not given with the values). 300,000 tested, 1.4% active. AID 1885;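 active = mean inhibition across valid replicates above about 55%, limit read from the data; inconclusive = mean below that limit but half or more replicates reach it; inactive = mean below it, under half of replicates reach it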;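 also: signal also drops with host cell toxicity which is not excluded here; higher percent means less beta-gal luminescence so fewer parasites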
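compound dosing = single 50 nL compound addition per well in DMSO | material = NIH/3T3 host cells with β-galactosidase reporter T. cruzi | input = 5,000 host fibroblasts per well | timing = ≥90 h infection period, 3 h prior cell attachment | read-out basis = percent inhibition of parasite-derived β-gal signal | detection = GalScreen β-gal luminescence, detergent lysis, 60 min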
Beta cell apopt: beta cell apoptosis inhibition | 300,000 tested, 0.8% active | INS-1E cytokine-induced death, ATP luminescence, 48 h; percent of positive-control rescue, neutral wells zero | protection from apoptosis, % (test concentration not listed);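 active = Every replicate reaches about 75%, or at least half do and their mean reaches it too, limit read from the data; inconclusive = At least half of replicates reach the limit but their mean does not; inactive = Under half of replicates reach the limit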;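 also: higher means more ATP so stronger rescue from cytokine killing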
SKKanGAS inh: inhibitors of SKKanGAS S. pyogenes growth in kanamycin (SK-promoter or general growth effect); BacTiter-Glo, 6 h; inhibition, % at 7.5 µM; 300,000 tested, 1.3% active; AID 1662;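 active = mean replicate score, as percent of positive control median, at least 50; inconclusive = mean below 50 but one replicate at or above 50; inactive = mean and every replicate below 50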;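 also: strain carries kanamycin resistance gene driven by streptokinase promoter and grows in 40 µg/ml kanamycin; loss of luminescence reflects streptokinase promoter inhibition or plain growth inhibition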
Of the large screens only hits and unclear results are named; the others gave an inactive call. This is a sample that favours compounds with a hit; in the whole collection about 3.6% have one here.

COc1ccc(C2=CC3=C(Br)C(=O)C(C)(OC(=O)C4CCCC4)C(=O)C3=CO2)cc1 (centres undefined)	PfHsp90 set2 110
CCCCCCCCCCC(=O)NNC(=O)c1c(O)c2ccccc2n(CC)c1=O	SKKanGAS inh 101 (no result: PfHsp90 set2)
Cc1ccc(S(=O)(=O)N(C(=N)N)c2nc(N(C)C)nc(N(C)C)n2)cc1	T cruzi inh 55.0
O=C(NNC(=O)c1ccccc1Br)c1cccc(Cl)c1	none
COc1cccc(NC(=O)COC(=O)c2ccccc2C(=O)N2CCN(c3ccccc3)CC2)c1	none
CC(=O)NCCC(=O)Nc1cc(S(=O)(=O)N2CCCCC2)ccc1N1CCCCC1	none (no result: HIF activator, CSC inhib, T cruzi inh, SKKanGAS inh)
CN1CCN(c2nc(N3CCN(c4ccccc4)CC3)ncc2F)CC1	T cruzi inh 56.9 (no result: HIF activator, PfHsp90 set2)
CCCCCC(=O)Nc1cccc(C2=NOC3(C2)C[C@@H](C(N)=O)N(C(=O)CC(c2ccccc2)c2ccccc2)C3)c1 (some centres undefined)	T cruzi inh 76
Cc1cc(=O)[nH]c(N/N=C/c2ccccn2)n1	HIF activator 40.0, CSC inhib 107.2, Beta cell apopt 95.0
Cc1ccc(C)c(NC(=O)CN2C(=O)NC(C)(c3ccc4c(c3)OCCO4)C2=O)c1 (centres undefined)	none (no result: HIF activator, CSC inhib, T cruzi inh, SKKanGAS inh)
Cc1cccc(N(Cc2ccccc2)C(=O)CCl)c1	T cruzi inh 72 (no result: CSC inhib, Beta cell apopt)
COc1cccc(/C=N/NC(=O)c2c(C)nc3ccc(Cl)cn23)c1O	HIF activator 85.6, Beta cell apopt 122.7, SKKanGAS inh 102.5
O=C(CCCC(=O)Nc1cccc(Br)c1)N/N=C/c1cc([N+](=O)[O-])ccc1O	SKKanGAS inh 99
CN(Cc1ccccc1)Cc1ccccc1C(O)c1ccccc1 (centres undefined)	none (no result: HIF activator, CSC inhib, T cruzi inh, Beta cell apopt, SKKanGAS inh)
CCc1nnc2n1N=C(c1ccc(OC)cc1)CS2	none (no result: PfHsp90 set2)
COc1ccc2cc(C(=O)NCc3ccccc3)c(=Nc3ccc(C(=O)O)cc3)oc2c1	SKKanGAS inh 59
CCc1ccc(NSc2ccccc2[N+](=O)[O-])cc1	SKKanGAS inh 76
Fc1ccc(OCCCCCn2ccnc2)cc1	T cruzi inh 55.1
CCCCCCCCN1[C@@H](CC(=O)O)c2cc(C(F)(F)F)ccc2S1(=O)=O	none
Cc1cnc(C(=O)OCC(=O)Nc2cccc(S(=O)(=O)N3CCOCC3)c2)cn1	none (no result: HIF activator, PfHsp90 set2, T cruzi inh, SKKanGAS inh)
CC(=O)NCCc1nc2ccccc2n1Cc1ccc(Cl)cc1	none
O=C(Nc1cccc(/C=C/c2ccccn2)c1)c1ccc(-n2cncn2)c([N+](=O)[O-])c1	none (no result: Beta cell apopt)
COc1ccc(C(=O)N/N=C(\Cc2ncc[nH]2)c2ccccc2)cc1	T cruzi inh 66.5 (no result: PfHsp90 set2)
COc1ccc(Br)cc1S(=O)(=O)N1CCCC1	none
O=C(NN1C(=O)/C(=C/c2ccc(O)c([N+](=O)[O-])c2)SC1=S)c1ccccc1Cl	PfHsp90 set2 103.8
N=c1c2c(-c3ccccc3)c(-c3ccccc3)oc2ncn1CCN1CCOCC1	none (no result: PfHsp90 set2, Beta cell apopt)
COCCn1nnnc1C(C(C)C)N(Cc1ccccc1)Cc1cc2cc(OC)ccc2[nH]c1=O (centres undefined)	none (no result: HIF activator, CSC inhib, T cruzi inh, Beta cell apopt, SKKanGAS inh)
Cc1cc(F)cc(C)c1Cn1cnc2c(cnn2C(C)(C)C)c1=O	none (no result: HIF activator, CSC inhib, T cruzi inh, SKKanGAS inh)
CCOc1ccc(-n2c(-c3ccccc3)c[n+]3c2CCC3)cc1	T cruzi inh 61.6, Beta cell apopt 104.1
CC(C)(C)c1ccc(C(=O)NC(=S)Nc2nc3c(s2)CCCC3)cc1	CSC inhib 80
Cc1ccc(NC(=S)N(CCCN2CCOCC2)Cc2cccnc2)cc1C	T cruzi inh 68 (no result: PfHsp90 set2)
O=C1NN(c2ccccc2)C(=O)/C1=C\c1ccccc1	none
O=c1cc(N2CCN(c3ccccc3)CC2)[nH]c(=O)n1C1CCCCC1	none
CN(C)CCN(Cc1ccco1)C(=O)c1cc2c(Cl)nc3ccccc3c2s1	T cruzi inh 63
OCCCCNCc1ccc(OCc2ccc(Cl)cc2)cc1	T cruzi inh 57 (no result: CSC inhib, Beta cell apopt)
O=c1[nH]c(Nc2nc3ccccc3o2)nc2c1CCCC2	T cruzi inh 60
CCOc1ccc(CN2CCN(CC3CC3)CC2CCO)cc1 (centres undefined)	none (no result: Beta cell apopt)
Fc1cccc(Cc2noc(CN3CCCN(C4Cc5ccccc5C4)CC3)n2)c1	T cruzi inh 56.5
O=[N+]([O-])c1cc(S(=O)(=O)Nc2ccccc2)ccc1N1CCN(c2ccc(O)cc2)CC1	CSC inhib 77
CCOC(=O)C1=C(C)C/C(=N\NC(=O)c2ccccc2O)CC1	none
N#Cc1c(-c2ccccc2)c(C#N)c2nc3ccccc3n2c1N	none
Nc1nc(N)nc(-c2ccc([N+](=O)[O-])o2)n1	none (no result: HIF activator, CSC inhib, T cruzi inh, Beta cell apopt, SKKanGAS inh)
O=C(NCc1cn(-c2ccccc2)nc1-c1ccccc1)c1cccc([N+](=O)[O-])c1	T cruzi inh inconclusive
CCN(CC)S(=O)(=O)c1ccc(N2CCN(C)CC2)c(NC(=O)CN2C(=O)NC3(CCCCC3)C2=O)c1	none (no result: HIF activator, CSC inhib, T cruzi inh, Beta cell apopt, SKKanGAS inh)
COc1cc(NC(=O)C23CC4CC(C2)CC(n2cnc([N+](=O)[O-])n2)(C4)C3)cc(OC)c1	none (no result: PfHsp90 set2)
c1ccc(-c2nc(N3CCCCCC3)nc(-n3ccnc3)n2)cc1	SKKanGAS inh 86.0
CNc1nc(NCc2ccccc2)c2ccccc2n1	none
CCCCCN(C(=O)CCC(=O)OC(C)C(=O)c1ccc(CC)cc1)c1c(N)n(CCCC)c(=O)[nH]c1=O (centres undefined)	none (no result: HIF activator, CSC inhib, T cruzi inh, Beta cell apopt, SKKanGAS inh)
COc1ccc(OC)c(-c2nnc3n2N=C(c2ccc(OC)c(OCC4CC4)c2)CS3)c1	none (no result: HIF activator, CSC inhib, T cruzi inh, SKKanGAS inh)
COC(=O)Nc1ccc(S(=O)(=O)N2CCCc3ccccc32)cc1	CSC inhib 80
CCCNC(=O)c1ccc(CN2CCc3ccccc3C2)cc1	none
COc1ccc(NS(=O)(=O)c2cccc(C(=O)NNC(=O)CN3C(=O)NC(C)(C)C3=O)c2)cc1	none (no result: CSC inhib)
Cc1ccc2nc(N(CCN(C)C)C(=O)c3ccc4ccccc4c3)sc2c1	none
CCc1cccc2c(C(=O)COC(=O)c3ccc(O)cc3)c[nH]c12	T cruzi inh 55.7
C/C(=N\NC(=O)c1nnn(-c2nonc2N)c1CN(C)c1ccccc1)c1ccc(O)cc1	none
CC(C)Cn1cnc2c(c(-c3ccccc3)c(-c3ccccc3)n2Cc2ccco2)c1=N	T cruzi inh 59.7
O=c1cnnc(N/N=C/c2ccccn2)[nH]1	HIF activator 75.3, CSC inhib 120.0, Beta cell apopt 105.9
O=C(Nc1cc(Cl)cc2c1-c1ccc(Cl)cc1C2O)C(Cl)Cl (centres undefined)	none (no result: HIF activator, CSC inhib, T cruzi inh, Beta cell apopt, SKKanGAS inh)
CCN(c1ccccc1)S(=O)(=O)c1ccc(Oc2ccccc2)c(N)c1	none (no result: HIF activator, CSC inhib, T cruzi inh, Beta cell apopt, SKKanGAS inh)
COc1cc(/C=C2\CC/C(=C\c3cc(OC)c(OC)c(OC)c3)C2=O)cc(OC)c1OC	none
O=C(Nc1nc(NC(=O)c2ccco2)n(-c2ccccc2)n1)c1ccccc1	HIF activator 12.0, Beta cell apopt 89.1
O=S(=O)(c1ccccc1C(F)(F)F)N1CCN(c2ncnc3sccc23)CC1	none (no result: HIF activator, T cruzi inh, SKKanGAS inh)
CC(C)CC(=O)O/N=C1\C(=O)N(Cc2ccc(Cl)cc2)c2ccc([N+](=O)[O-])cc21	T cruzi inh 58 (no result: CSC inhib, PfHsp90 set2)
O=C(NCc1cccnc1)Nc1ccc(Br)cc1	none
COC(=O)C1CCCCN1C(=O)c1cc(COc2cccc3cnccc23)on1 (centres undefined)	Beta cell apopt 101.3
Clc1ccc(OCCn2ccnc2)c(Cl)c1	none
